# ChEMBL document CHEMBL3817728, “Synthesis, Evaluation, and Mechanism Study of Novel Indole-Chalcone Derivatives Exerting Effective Antitumor Activity Through Microtubule Destabilization in Vitro and in Vivo” (J Med Chem, 2016)
# How the values were obtained:
# [1] = Cytotoxicity against human A2780/TAX cells assessed as growth inhibition after 48 hrs by MTT assay; type: functional, cell-based
# Summary of the method: (§1)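 Drug-resistant lines were tested by a 48 h MTT viability assay. IC50 was derived from dose-response curves and reported as mean ± SE of at least three independent experiments.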
# A2780 [2] = experiment: Cytotoxicity against human A2780 cells assessed as cell viability after 48 hrs by MTT assay; type: functional, cell-based; details: A2780, 48 h
# Summary of the method: (§2)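 Cancer cell lines treated with compound for 48 h, and viability read by MTT assay. IC50 given as mean ± SD from at least three independent experiments.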
# A549 [3] = experiment: Cytotoxicity against human A549 cells assessed as cell viability after 48 hrs by MTT assay; type: functional, cell-based; details: A549, 48 h; summary of the method: as §2
# MCF7 [4] = experiment: Resistance index, ratio of IC50 for human MCF7/DX cells to IC50 for human MCF7 cells; type: functional
# [5] = Cytotoxicity against human HCT8/VCT cells assessed as growth inhibition after 48 hrs by MTT assay; type: functional, cell-based; summary of the method: as §1
# [6] = Cytotoxicity against human MCF7/DX cells assessed as growth inhibition after 48 hrs by MTT assay; type: functional, cell-based; summary of the method: as §1
# [7] = Cytotoxicity against human A549/CDDP cells assessed as growth inhibition after 48 hrs by MTT assay; type: functional, cell-based; details: A549, 48 h; summary of the method: as §1
# HCT-8 = experiment: Resistance index, ratio of IC50 for human HCT8/VCT cells to IC50 for human HCT8 cells; type: functional
# A2780 [8] = experiment: Resistance index, ratio of IC50 for human A2780/TAX cells to IC50 for human A2780 cells; type: functional
# A549 [9] = experiment: Resistance index, ratio of IC50 for human A549/CDDP cells to IC50 for human A549 cells; type: functional
# [10] = Cytotoxicity against human HCT8 cells assessed as cell viability after 48 hrs by MTT assay; type: functional, cell-based; details: HCT-8, 48 h; summary of the method: as §2
# A549 [11] = experiment: Antitumor activity against human A549 cells xenografted in BALB/c nude mouse assessed as tumor growth inhibition at 30 mg/kg, ip administered every other day for 1 month measured every other day post dose relative to vehicle-treated control; type: functional; details: read-out: TGI
# MCF7 [12] = experiment: Cytotoxicity against human MCF7 cells assessed as cell viability after 48 hrs by MTT assay; type: functional, cell-based; details: MCF7, 48 h; summary of the method: as §2
# Tubulin = Tubulin (Sus scrofa, UniProt P02554+P02550); experiment: Inhibition of porcine brain tubulin polymerization measured every 60 secs for 60 mins by DAPI staining-based fluorescence assay
# HeLa = experiment: Cytotoxicity against human HeLa cells assessed as cell viability after 48 hrs by MTT assay; type: functional, cell-based; summary of the method: as §2
# [13] = Cytotoxicity against human Bel7402 cells assessed as cell viability after 48 hrs by MTT assay; type: functional, cell-based; details: Bel-7402, 48 h; summary of the method: as §2
# [14] = Metabolic stability in Sprague-Dawley rat liver microsomes assessed as compound remaining at 90 mins in presence of NADPH regenerating system by HPLC method; type: ADME; details: read-out: Stability
# Summary of the method: (§3)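 Test compound incubated with rat liver microsomes at 37 ℃ in buffer containing an NADPH regenerating system for the stated time. Remaining parent compound was quantified by HPLC.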
# [15] = Metabolic stability in Sprague-Dawley rat liver microsomes assessed as compound remaining at 120 mins in presence of NADPH regenerating system by HPLC method; type: ADME; details: read-out: Stability
# Summary of the method: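 Rat liver microsomes incubated with compound at 37 ℃ for indicated times in buffer containing NADPH regenerating system; residual parent determined by HPLC.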
# [16] = Metabolic stability in Sprague-Dawley rat liver microsomes assessed as compound remaining at 60 mins in presence of NADPH regenerating system by HPLC method; type: ADME; details: read-out: Stability; summary of the method: as §3
# [17] = Metabolic stability in Sprague-Dawley rat liver microsomes assessed as compound remaining at 30 mins in presence of NADPH regenerating system by HPLC method; type: ADME; details: read-out: Stability; summary of the method: as §3
# Mus musculus = experiment: Toxicity in BALB/c nude mouse xenografted with human A549 cells assessed as loss of body weight at 30 mg/kg, ip administered every other day for 1 month measured every other day post dose relative to vehicle-treated control; type: organism-based; details: in vivo
# [18] = Solubility of the compound in sodium phosphate buffer at pH 7.4 at 25 +/- 1 degC; type: physicochemical
smiles,measurement,setting,value
COc1cccc2c1C(=O)c1c(O)c3c(c(O)c1C2=O)C[C@@](O)(C(=O)CO)C[C@@H]3O[C@H]1C[C@H](N)[C@H](O)[C@H](C)O1 [DOXORUBICIN],IC50,[1],3290 nM
same,IC50,A2780 [2],980 nM
same,IC50,A549 [3],2170 nM
same,Ratio IC50,MCF7 [4],49.4
same,IC50,[5],1510 nM
same,IC50,[6],50400 nM
same,IC50,[7],3140 nM
same,Ratio IC50,HCT-8,1.29
same,Ratio IC50,A2780 [8],3.35
same,Ratio IC50,A549 [9],1.44
same,IC50,[10],1170 nM
CC(=O)O[C@H]1C(=O)[C@@]2(C)[C@H]([C@H](OC(=O)c3ccccc3)[C@]3(O)C[C@H](OC(=O)[C@H](O)[C@@H](NC(=O)c4ccccc4)c4ccccc4)C(C)=C1C3(C)C)[C@]1(OC(C)=O)CO[C@@H]1C[C@@H]2O [PACLITAXEL],IC50,[1],5680 nM
same,IC50,A2780 [2],5 nM
same,IC50,[5],125 nM
same,IC50,[6],135 nM
same,IC50,[7],23 nM
same,IC50,[10],19 nM
COc1ccc(/C=C\c2cc(OC)c(OC)c(OC)c2)cc1OP(=O)(O)O [FOSBRETABULIN],inhibition in vivo at 30 mg/kg,A549 [11],52.2%
CC[C@]1(O)C[C@H]2CN(CCc3c([nH]c4ccccc34)[C@@](C(=O)OC)(c3cc4c(cc3OC)N(C=O)[C@H]3[C@@](O)(C(=O)OC)[C@H](OC(C)=O)[C@]5(CC)C=CCN6CC[C@]43[C@@H]65)C2)C1 [VINCRISTINE],IC50,[1],168 nM
same,IC50,MCF7 [12],98 nM
same,IC50,A2780 [2],26 nM
same,IC50,A549 [3],61 nM
same,Ratio IC50,MCF7 [4],12.9
same,IC50,[5],7860 nM
same,IC50,[6],1260 nM
same,IC50,[7],561 nM
same,Ratio IC50,HCT-8,22.5
same,Ratio IC50,A2780 [8],6.46
same,Ratio IC50,A549 [9],9.2
same,IC50,[10],350 nM
COc1ccc2[nH]cc(/C=C(\C)C(=O)c3cc(OC)c(OC)c(OC)c3)c2c1,IC50,Tubulin,5060 nM
same,IC50,MCF7 [12],33 nM
same,IC50,A2780 [2],32 nM
same,IC50,A549 [3],74 nM
same,IC50,HeLa,78 nM
same,IC50,[10],48 nM
same,IC50,[13],96 nM
COc1ccc(/C=C\c2cc(OC)c(OC)c(OC)c2)cc1O [COMBRETASTATIN A4],remaining at 1.5 h,[14],23.1%
same,IC50,[1],58 nM
same,remaining at 2 h,[15],20.7%
same,IC50,A2780 [2],9 nM
same,IC50,A549 [3],5 nM
same,IC50,HeLa,12 nM
same,IC50,[5],5 nM
same,IC50,[6],27 nM
same,remaining at 1 h,[16],28.6%
same,IC50,[10],1.7 nM
same,remaining at 0.5 h,[17],68.1%
same,IC50,[13],3 nM
COc1ccc2c(/C=C(\C)C(=O)c3cc(OC)c(OC)c(OC)c3)cn(CO)c2c1,IC50,Tubulin,3590 nM
same,IC50,MCF7 [12],19 nM
same,IC50,A2780 [2],21 nM
same,IC50,A549 [3],8 nM
same,IC50,HeLa,13 nM
same,IC50,[10],17 nM
same,IC50,[13],9 nM
COc1ccc2c(/C=C(\C)C(=O)c3cc(OC)c(OC)c(OC)c3)cn(P(=O)([O-])[O-])c2c1.[Na+].[Na+],Activity,Mus musculus,Non-toxic
same,inhibition in vivo at 30 mg/kg,A549 [11],70.4%
same,IC50,MCF7 [12],38 nM
same,IC50,A2780 [2],43 nM
same,IC50,A549 [3],56 nM
same,IC50,HeLa,78 nM
same,solubility,[18],125 mg/mL
same,IC50,[10],92 nM
same,IC50,[13],61 nM
COc1ccc2c(c1)c(/C=C(\C)C(=O)c1cc(OC)c(OC)c(OC)c1)cn2C,IC50,MCF7 [12],548 nM
same,IC50,A2780 [2],427 nM
same,IC50,A549 [3],331 nM
same,IC50,HeLa,235 nM
same,IC50,[10],726 nM
same,IC50,[13],356 nM
COc1ccc2c(/C=C/C(=O)c3ccc(OC)c4c3OC(C)(C)C=C4)c[nH]c2c1,IC50,Tubulin,4390 nM
same,IC50,MCF7 [12],56 nM
same,IC50,A2780 [2],41 nM
same,IC50,A549 [3],55 nM
same,IC50,HeLa,49 nM
same,IC50,[10],77 nM
same,IC50,[13],78 nM
COc1ccc2c(/C=C/C(=O)c3cc(OC)c(OC)c(OC)c3)cn(C)c2c1,IC50,Tubulin,3480 nM
same,IC50,MCF7 [12],87 nM
same,IC50,A2780 [2],25 nM
same,IC50,A549 [3],23 nM
same,IC50,HeLa,62 nM
same,IC50,[10],47 nM
same,IC50,[13],61 nM
COc1ccc(C(=O)/C=C/c2cn(C)c3cccc(OC)c23)c2c1C=CC(C)(C)O2,IC50,MCF7 [12],> 1000 nM
same,IC50,A2780 [2],> 1000 nM
same,IC50,A549 [3],> 1000 nM
same,IC50,HeLa,> 1000 nM
same,IC50,[10],> 1000 nM
same,IC50,[13],> 1000 nM
COc1ccc2c(/C=C(\C)C(=O)c3cc(OC)c(OC)c(OC)c3)cn(C)c2c1,IC50,MCF7 [12],42 nM
same,IC50,A2780 [2],34 nM
same,IC50,A549 [3],41 nM
same,IC50,HeLa,31 nM
same,IC50,[10],61 nM
same,IC50,[13],28 nM
COc1ccc2c(c1)c(/C=C/C(=O)c1ccc(OC)c3c1OC(C)(C)C=C3)cn2C,IC50,MCF7 [12],567 nM
same,IC50,A2780 [2],497 nM
same,IC50,A549 [3],452 nM
same,IC50,HeLa,415 nM
same,IC50,[10],675 nM
same,IC50,[13],389 nM
COc1cc(C(=O)/C=C/c2cccc3[nH]ccc23)cc(OC)c1OC,IC50,MCF7 [12],50 nM
same,IC50,A2780 [2],41 nM
same,IC50,A549 [3],36 nM
same,IC50,HeLa,38 nM
same,IC50,[10],57 nM
same,IC50,[13],63 nM
COc1cc2c(c(OC)c1OC)C/C(=C\c1cccc3[nH]ccc13)C2=O,IC50,MCF7 [12],47 nM
same,IC50,A2780 [2],35 nM
same,IC50,A549 [3],26 nM
same,IC50,HeLa,27 nM
same,IC50,[10],38 nM
same,IC50,[13],35 nM
